In ChEMBL document CHEMBL1129363, “(S)-13-[(dimethylamino)methyl]-10,11,14,15-tetrahydro-4,9:16, 21-dimetheno-1H, 13H-dibenzo[e,k]pyrrolo[3,4-h][1,4,13]oxadiazacyclohexadecene-1,3(2H)-d ione (LY333531) and related analogues: isozyme selective inhibitors of protein kinase C beta” (J Med Chem, 1996):

Experiments:
[1] = biological target: Protein kinase C gamma type (Homo sapiens, UniProt P05129); assay: Inhibition of Protein kinase C gamma
[2] = biological target: Protein kinase C eta type (Homo sapiens, UniProt P24723); assay: Inhibition of Protein kinase C eta
[3] = biological target: T1, Protein kinase C epsilon type (Homo sapiens, UniProt Q02156); assay: Inhibition of Protein kinase C epsilon
T1 sequence (Q02156 whole entry): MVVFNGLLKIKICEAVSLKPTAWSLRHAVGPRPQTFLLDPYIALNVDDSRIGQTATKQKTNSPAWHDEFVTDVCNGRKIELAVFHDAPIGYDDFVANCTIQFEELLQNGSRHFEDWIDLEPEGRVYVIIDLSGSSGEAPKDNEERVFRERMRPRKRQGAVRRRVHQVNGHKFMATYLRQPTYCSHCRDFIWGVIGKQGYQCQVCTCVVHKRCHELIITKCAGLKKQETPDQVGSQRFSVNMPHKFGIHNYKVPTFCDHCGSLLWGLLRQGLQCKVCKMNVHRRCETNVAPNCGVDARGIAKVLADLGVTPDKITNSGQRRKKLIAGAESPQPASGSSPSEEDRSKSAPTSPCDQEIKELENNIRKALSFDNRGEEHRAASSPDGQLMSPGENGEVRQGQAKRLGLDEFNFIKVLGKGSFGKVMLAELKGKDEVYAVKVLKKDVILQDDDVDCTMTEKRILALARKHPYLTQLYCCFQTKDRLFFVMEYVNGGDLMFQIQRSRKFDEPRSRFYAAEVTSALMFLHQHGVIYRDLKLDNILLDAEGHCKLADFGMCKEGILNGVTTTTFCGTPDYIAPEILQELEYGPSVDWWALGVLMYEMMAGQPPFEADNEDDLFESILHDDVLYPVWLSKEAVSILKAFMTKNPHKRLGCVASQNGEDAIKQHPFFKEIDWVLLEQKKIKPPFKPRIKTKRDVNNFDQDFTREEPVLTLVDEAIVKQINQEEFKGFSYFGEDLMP

[4] = Inhibition of rat brain Casein kinase II
[5] = Inhibition of Bovine heart cAMP-dependent protein kinase; parameters: species or system Bos taurus
Summary of the method: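 Bovine heart cAMP-dependent kinase catalytic subunit with 200 µg/mL histone type HL substrate in 20 mM HEPES pH 7.5, 10 mM MgCl₂, 30 µM [γ-³²P]ATP; inhibitor in DMSO; 30 °C, 10 min; TCA-stopped, precipitate filtered and scintillation-counted. Average of at least three independent determinations from eight-point titration curves.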

[6] = biological target: Proto-oncogene tyrosine-protein kinase Src (Homo sapiens, UniProt P12931); assay: Inhibition of src kinase
[7] = Effective dose against plasminogen activator activity stimulated by phorbol ester in endothelial cells; assay type: functional; details: Endothelial cell; read-out: ED50 (the source's name)
[8] = Effective concentration for 50% inhibition of endothelial cell based plasminogen activity relative to control by beta-PDBu stimulation; assay type: functional
Summary of the method: (§1)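 Bovine retinal capillary endothelial cells (passages 3–10), grown to confluence (10⁵ cells/well) in EGM with 10% FBS, switched to DME/10% FBS 24 h before assay; treated with 4β-PDBu plus compound in DMSO, 37 °C, 48 h. Lysate (25 mM NH₄OH, 0.5% Triton X-100) incubated with plasminogen and 1 mM chromogenic substrate, 25 °C 45 min, A410 against urokinase/tPA standard curve.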

[9] = biological target: T2, Protein kinase C zeta type (Homo sapiens, UniProt Q05513); assay: Inhibition of Protein kinase C zeta
T2 sequence (Q05513 whole entry): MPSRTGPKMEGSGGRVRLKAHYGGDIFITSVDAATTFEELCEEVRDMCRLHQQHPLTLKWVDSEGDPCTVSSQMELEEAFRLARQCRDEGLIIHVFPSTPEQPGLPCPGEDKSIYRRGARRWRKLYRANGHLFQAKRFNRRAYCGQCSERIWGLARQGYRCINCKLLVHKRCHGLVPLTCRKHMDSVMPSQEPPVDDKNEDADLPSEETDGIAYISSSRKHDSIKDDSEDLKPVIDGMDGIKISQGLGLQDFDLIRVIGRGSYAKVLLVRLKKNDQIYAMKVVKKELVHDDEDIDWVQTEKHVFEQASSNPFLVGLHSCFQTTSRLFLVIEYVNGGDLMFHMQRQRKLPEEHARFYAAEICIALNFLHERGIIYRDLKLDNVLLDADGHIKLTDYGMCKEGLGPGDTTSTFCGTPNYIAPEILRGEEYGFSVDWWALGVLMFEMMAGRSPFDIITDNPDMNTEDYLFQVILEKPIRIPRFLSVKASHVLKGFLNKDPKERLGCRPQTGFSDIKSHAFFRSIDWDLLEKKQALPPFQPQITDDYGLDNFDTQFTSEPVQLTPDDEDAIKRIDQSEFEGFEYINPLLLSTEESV

[10] = Effective concentration for 50% inhibition of endothelial cell- based plasminogen activator activity relative to control by beta-PDBu stimulation; assay type: functional; summary of the method: as §1
[11] = biological target: Protein kinase C delta type (Homo sapiens, UniProt Q05655); assay: Inhibition of Protein kinase C delta
[12] = biological target: T3, Protein kinase C beta type (Homo sapiens, UniProt P05771); assay: Inhibition of Protein kinase C beta 2
[13] = biological target: T3, Protein kinase C beta type; assay: Inhibition of Protein kinase C beta 1
[14] = Concentration for 50% cell death determined by lysosomal staining in the neutral red viability assay.; details: read-out: Tox50
Summary of the method: (§2)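 Bovine retinal capillary endothelial cells, passages 3–10, were grown to confluence (10⁵ cells/well) in EGM with 10% FBS. Medium was switched to DME with 10% FBS 24 h before the assay. Compound in DMSO was added for 48 h at 37 °C. Viability was read by neutral red lysosomal staining, and the value is the concentration giving 50% cell death.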

[15] = biological target: Protein kinase C (PKC); assay: (§3) Inhibition of rat brain Protein kinase C
[16] = biological target: Protein kinase C alpha type (Homo sapiens, UniProt P17252); assay: Inhibition of Protein kinase C alpha
[17] = Inhibition of purified mammalian brain calcium [Ca(2+)]/Calmodulin dependent kinase
[18] = Effective concentration for 50% inhibition of Endothelial cell- based plasminogen activator activity relative to control by beta-PDBu stimulation; assay type: functional; summary of the method: as §1
[19] = Concentration for 50% cell death determined by lysosomal staining in the neutral red viability assay; details: read-out: Tox50; summary of the method: as §2
[20] = biological target: Protein kinase C (PKC); assay: as §3; remark: listed apart in the source
Summary of the method: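 Purified rat-brain PKC was used as enzyme. Values are averages of at least three independent determinations, each from an eight-point titration curve.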

Proto-oncogene tyrosine-protein kinase Src, sequence (P12931 2-536 limits assumed): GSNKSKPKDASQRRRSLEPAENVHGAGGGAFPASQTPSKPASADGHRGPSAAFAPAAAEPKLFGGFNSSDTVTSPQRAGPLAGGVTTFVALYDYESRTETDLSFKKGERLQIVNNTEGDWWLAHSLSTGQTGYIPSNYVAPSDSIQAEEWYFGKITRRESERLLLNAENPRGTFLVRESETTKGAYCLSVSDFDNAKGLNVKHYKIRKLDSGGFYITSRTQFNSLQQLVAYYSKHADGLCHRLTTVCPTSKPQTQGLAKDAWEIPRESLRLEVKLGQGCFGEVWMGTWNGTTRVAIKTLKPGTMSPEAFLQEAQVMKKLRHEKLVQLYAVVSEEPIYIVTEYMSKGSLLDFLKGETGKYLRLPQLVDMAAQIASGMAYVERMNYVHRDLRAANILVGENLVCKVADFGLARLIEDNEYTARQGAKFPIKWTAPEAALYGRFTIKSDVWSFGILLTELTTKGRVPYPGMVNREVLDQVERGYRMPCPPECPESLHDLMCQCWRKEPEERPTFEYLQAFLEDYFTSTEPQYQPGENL
T3 sequence (P05771 whole entry): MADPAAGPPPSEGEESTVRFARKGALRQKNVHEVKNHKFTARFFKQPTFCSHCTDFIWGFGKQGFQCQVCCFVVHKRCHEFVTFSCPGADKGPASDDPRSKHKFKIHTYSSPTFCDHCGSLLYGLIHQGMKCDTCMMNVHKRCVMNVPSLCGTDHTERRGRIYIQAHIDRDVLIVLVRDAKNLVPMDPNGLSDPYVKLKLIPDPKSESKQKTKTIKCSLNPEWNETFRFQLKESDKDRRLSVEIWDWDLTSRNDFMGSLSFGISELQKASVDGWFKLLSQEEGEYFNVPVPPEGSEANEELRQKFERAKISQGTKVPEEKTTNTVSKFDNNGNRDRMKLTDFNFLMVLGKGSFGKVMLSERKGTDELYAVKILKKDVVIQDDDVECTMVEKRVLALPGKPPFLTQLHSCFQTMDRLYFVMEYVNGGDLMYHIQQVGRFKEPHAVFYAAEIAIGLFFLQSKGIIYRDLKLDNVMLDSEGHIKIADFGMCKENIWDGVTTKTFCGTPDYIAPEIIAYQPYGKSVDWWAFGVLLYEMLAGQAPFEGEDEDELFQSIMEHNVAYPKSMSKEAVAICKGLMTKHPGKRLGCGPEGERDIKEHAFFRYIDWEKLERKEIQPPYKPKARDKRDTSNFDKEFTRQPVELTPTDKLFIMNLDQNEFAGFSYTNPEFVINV
Protein kinase C eta type, sequence (P24723 whole entry): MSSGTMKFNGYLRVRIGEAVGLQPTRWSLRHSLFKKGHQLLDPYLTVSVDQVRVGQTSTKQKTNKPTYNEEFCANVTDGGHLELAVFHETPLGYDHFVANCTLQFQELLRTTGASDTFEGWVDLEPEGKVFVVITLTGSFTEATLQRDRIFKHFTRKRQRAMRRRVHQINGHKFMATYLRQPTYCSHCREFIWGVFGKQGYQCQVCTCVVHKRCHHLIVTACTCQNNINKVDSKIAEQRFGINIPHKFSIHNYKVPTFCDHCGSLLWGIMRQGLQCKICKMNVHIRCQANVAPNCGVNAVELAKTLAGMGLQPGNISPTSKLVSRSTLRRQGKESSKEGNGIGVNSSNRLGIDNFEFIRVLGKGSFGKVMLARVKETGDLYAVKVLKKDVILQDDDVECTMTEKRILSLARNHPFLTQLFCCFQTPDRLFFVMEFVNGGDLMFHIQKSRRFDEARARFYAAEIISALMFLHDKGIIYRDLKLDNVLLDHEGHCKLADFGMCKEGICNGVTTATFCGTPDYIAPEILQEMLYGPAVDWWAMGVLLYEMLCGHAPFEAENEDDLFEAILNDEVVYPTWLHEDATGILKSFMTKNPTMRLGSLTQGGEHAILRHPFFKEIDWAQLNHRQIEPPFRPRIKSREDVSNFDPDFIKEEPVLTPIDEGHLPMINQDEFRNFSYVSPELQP
Protein kinase C delta type, sequence (Q05655 whole entry): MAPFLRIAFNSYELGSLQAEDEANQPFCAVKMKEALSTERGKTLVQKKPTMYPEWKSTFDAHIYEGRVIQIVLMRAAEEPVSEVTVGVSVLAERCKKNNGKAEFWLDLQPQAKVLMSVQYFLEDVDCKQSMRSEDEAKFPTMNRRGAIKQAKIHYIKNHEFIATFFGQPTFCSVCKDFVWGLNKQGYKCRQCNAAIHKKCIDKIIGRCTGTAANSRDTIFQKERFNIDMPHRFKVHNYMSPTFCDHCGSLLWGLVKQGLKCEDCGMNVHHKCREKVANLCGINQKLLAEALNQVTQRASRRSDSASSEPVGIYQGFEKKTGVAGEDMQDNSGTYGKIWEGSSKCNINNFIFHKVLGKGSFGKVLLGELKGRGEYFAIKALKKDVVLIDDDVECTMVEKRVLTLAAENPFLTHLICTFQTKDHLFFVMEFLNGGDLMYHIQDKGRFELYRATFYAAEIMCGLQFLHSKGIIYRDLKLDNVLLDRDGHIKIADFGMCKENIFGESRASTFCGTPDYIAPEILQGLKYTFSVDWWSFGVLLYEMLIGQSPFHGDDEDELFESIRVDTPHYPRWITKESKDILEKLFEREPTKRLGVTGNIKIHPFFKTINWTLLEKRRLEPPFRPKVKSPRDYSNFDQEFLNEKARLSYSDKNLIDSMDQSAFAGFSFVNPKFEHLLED

Row | SMILES | IC50 [1] [nM] | IC50 [2] [nM] | IC50 [3] [nM] | IC50 [4] [nM] | IC50 [5] [nM] | IC50 [6] [nM] | EC50 [7] [nM] | EC50 [8] [nM] | IC50 [9] [nM] | EC50 [10] [nM] | IC50 [11] [nM] | IC50 [12] [nM] | IC50 [13] [nM] | CC50 [14] [nM] | IC50 [15] [nM] | IC50 [16] [nM] | IC50 [17] [nM] | EC50 [18] [nM] | CC50 [19] [nM] | IC50 [20] [nM]
1 | O=C1NC(=O)C2=C1c1cn(c3ccccc13)CCO[C@H](CO)CCn1cc2c2ccccc21 | 2000 | 300 | 79000 | > 100000 | > 100000 | > 100000 | 3000 | 3000 | 8700 | – | – | – | – | – | – | – | – | – | – | –
2 | CNC[C@@H]1CCn2cc(c3ccccc32)C2=C(C(=O)NC2=O)c2cn(c3ccccc23)CCO1 | 270 | 31 | 1100 | – | 49000 | – | 240 | – | – | 240 | 170 | – | – | – | – | – | – | – | – | –
3 | O=C1NC(=O)C2=C1c1cn(c3ccccc13)CCO[C@H](CN1CCOCC1)CCn1cc2c2ccccc21 | 2500 | 1700 | > 5000 | – | – | – | 3500 | – | > 5000 | – | 2000 | 38 | 49 | > 20000 | – | – | – | – | – | –
4 | O=C1NC(=O)C2=C1c1cn(c3ccccc13)CCO[C@H](CNS(=O)(=O)c1ccccc1)CCn1cc2c2ccccc21 | > 5000 | 1900 | > 5000 | > 100000 | > 100000 | > 100000 | > 2000 | – | > 5000 | > 2000 | 880 | – | – | > 2000 | 10000 | > 5000 | – | – | – | –
5 | NC[C@@H]1CCn2cc(c3ccccc32)C2=C(C(=O)NC2=O)c2cn(c3ccccc23)CCO1 | 2100 | 240 | > 5000 | > 100000 | 83000 | 89000 | 7500 | – | – | 7500 | 2600 | – | – | > 20000 | – | 1100 | 2700 | – | – | –
6 | O=C1NC(=O)C2=C1c1cn(c3ccccc13)CCO[C@H](CNCc1ccccc1)CCn1cc2c2ccccc21 | 6500 | 2500 | 57000 | > 100000 | > 100000 | > 100000 | 4300 | – | 54000 | 4300 | 7800 | 310 | 330 | > 20000 | 4200 | 6300 | – | – | – | –
7 | O=C1NC(=O)C2=C1c1cn(c3ccccc13)CCO[C@H](CN1CCCC1)CCn1cc2c2ccccc21 | 2200 | 350 | 3800 | > 100000 | > 100000 | 11000 | 550 | – | – | 550 | 3300 | – | – | > 10000 | – | 3500 | 5300 | – | – | –
8 | CN1CCN(C[C@@H]2CCn3cc(c4ccccc43)C3=C(C(=O)NC3=O)c3cn(c4ccccc34)CCO2)CC1 | 3200 | 2000 | > 5000 | – | – | – | 550 | – | > 5000 | – | 2800 | 24 | 30 | > 20000 | – | – | – | 550 | – | –
9 | CN(C)C[C@@H]1CCn2cc(c3ccccc32)C2=C(C(=O)NC2=O)c2cn(c3ccccc23)CCO1 [RUBOXISTAURIN] | 300 | 52 | – | > 100000 | > 100000 | – | 210 | – | – | – | – | – | – | – | – | – | 6200 | – | > 20000 | 320
10 | CN[C@@H]1C[C@H]2O[C@@](C)([C@@H]1OC)n1c3ccccc3c3c4c(c5c6ccccc6n2c5c31)C(=O)NC4 [STAUROSPORINE] | – | – | – | – | – | – | – | – | – | – | – | – | – | < 20 | – | – | 4 | – | – | –
